Experimental data as given in ChEMBL document CHEMBL3286381 (J Med Chem, 2014).
Active and inactive are the calls of the source. The calls are words filed in the database; no cut-off is given here.

Key:
[1] = biological target: P2Y purinoceptor 1 (Homo sapiens) (UniProt P47900); assay: Agonist activity at human P2Y1 receptor expressed in human 1321N1 cells assessed as increase of intracellular calcium level up to 10 uM after 30 mins using fura-2 AM by fluorescence assay; type: functional, cell-based
[2] = biological target: T1, Ectonucleotide pyrophosphatase/phosphodiesterase family member 1 (Homo sapiens) (UniProt P22413); assay: Inhibition of NPP1 in human HTB-85 cells using pNP-TMP as substrate at 100 uM after 20 mins […]; type: cell-based
T1 sequence (whole entry): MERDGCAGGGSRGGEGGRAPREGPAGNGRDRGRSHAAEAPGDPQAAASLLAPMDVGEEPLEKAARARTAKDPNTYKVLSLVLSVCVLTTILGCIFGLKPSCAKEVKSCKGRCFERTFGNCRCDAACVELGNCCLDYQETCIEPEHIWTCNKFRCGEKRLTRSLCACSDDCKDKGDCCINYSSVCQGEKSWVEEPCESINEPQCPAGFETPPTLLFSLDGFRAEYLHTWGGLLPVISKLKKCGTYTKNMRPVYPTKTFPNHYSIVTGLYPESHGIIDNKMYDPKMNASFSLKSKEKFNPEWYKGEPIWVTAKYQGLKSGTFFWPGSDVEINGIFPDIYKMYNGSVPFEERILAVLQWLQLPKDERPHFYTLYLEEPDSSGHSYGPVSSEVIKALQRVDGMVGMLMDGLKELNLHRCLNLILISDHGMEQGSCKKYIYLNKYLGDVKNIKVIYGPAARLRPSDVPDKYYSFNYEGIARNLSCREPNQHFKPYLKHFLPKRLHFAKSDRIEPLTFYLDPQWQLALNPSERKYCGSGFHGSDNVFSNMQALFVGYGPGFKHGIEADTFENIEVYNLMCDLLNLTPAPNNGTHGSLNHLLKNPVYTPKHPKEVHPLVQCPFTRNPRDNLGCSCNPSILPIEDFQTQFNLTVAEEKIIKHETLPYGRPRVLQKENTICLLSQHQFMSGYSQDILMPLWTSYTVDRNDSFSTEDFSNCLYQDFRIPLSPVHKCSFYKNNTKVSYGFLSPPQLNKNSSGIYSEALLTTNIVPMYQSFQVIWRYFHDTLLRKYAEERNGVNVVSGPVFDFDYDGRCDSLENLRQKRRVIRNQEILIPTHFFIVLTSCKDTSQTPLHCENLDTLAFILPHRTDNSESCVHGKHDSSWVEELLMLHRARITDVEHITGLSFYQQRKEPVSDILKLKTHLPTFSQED
Outline: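 Assay on intact human osteocarcinoma HTB-85 (SaOS-2) cells as native NPP1 source, in 0.5 mL incubation mixture. pNP-TMP is added to 100 μM final with inhibitor at 100 μM. After 20 min, p-nitrophenol is read at 410 nm. Substrate alone is set as 100%. Three experiments in triplicate.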

[3] = biological target: T2, Ectonucleotide pyrophosphatase/phosphodiesterase family member 1 (Homo sapiens, UniProt P22413); assay: Mixed type inhibition of human NPP1 using pNP-TMP as substrate after 20 mins by Dixon and Cornish-Bowden method
T2 sequence (P22413 whole entry): T1 sequence (whole entry)
Outline: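 Human NPP1 (COS-7 lysate) is tested with pNP-TMP hydrolysis at 37 °C in pH 8.5 Tris buffer, reading p-nitrophenol at […]. Substrate is 25, 50 and 100 μM, and inhibitor is 0, 25, 50 and 100 μM. Inhibition type, Ki and Ki′ (EIS complex dissociation constant) come from Dixon and Cornish–Bowden plots of three independent experiments.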

[4] = biological target: T3, Ectonucleoside triphosphate diphosphohydrolase 2 (Homo sapiens) (UniProt Q9Y5L3); assay: Inhibition of human NTPDase-2 using ATP as substrate assessed as inorganic phosphate release at 100 uM after 15 mins relative to control
T3 sequence (whole entry): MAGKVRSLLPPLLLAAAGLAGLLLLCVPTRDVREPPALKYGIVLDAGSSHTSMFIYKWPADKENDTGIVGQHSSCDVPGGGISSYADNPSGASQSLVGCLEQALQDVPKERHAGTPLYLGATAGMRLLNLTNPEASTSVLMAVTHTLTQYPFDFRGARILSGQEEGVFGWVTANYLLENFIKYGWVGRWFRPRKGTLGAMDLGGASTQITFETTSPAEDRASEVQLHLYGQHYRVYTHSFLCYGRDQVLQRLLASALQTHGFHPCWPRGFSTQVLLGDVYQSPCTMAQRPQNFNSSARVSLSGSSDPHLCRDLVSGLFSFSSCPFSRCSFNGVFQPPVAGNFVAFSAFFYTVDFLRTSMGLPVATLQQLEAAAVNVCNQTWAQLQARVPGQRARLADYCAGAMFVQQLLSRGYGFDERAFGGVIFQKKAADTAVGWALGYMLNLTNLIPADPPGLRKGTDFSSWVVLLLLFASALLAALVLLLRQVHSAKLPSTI
Outline: (§1)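 Protein extracts are from COS-7 cells transiently transfected with human NTPDase1, 2, 3 or 8. Extract is preincubated for 3 min at 37 °C in Tris–Ringer buffer (pH 7.3). […] Three experiments in triplicate.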

[5] = biological target: T4, Ectonucleoside triphosphate diphosphohydrolase 3 (Homo sapiens) (UniProt O75355); assay: Inhibition of human NTPDase-3 using ATP as substrate assessed as inorganic phosphate release at 100 uM after 15 mins relative to control; outline: as §1
T4 sequence (whole entry): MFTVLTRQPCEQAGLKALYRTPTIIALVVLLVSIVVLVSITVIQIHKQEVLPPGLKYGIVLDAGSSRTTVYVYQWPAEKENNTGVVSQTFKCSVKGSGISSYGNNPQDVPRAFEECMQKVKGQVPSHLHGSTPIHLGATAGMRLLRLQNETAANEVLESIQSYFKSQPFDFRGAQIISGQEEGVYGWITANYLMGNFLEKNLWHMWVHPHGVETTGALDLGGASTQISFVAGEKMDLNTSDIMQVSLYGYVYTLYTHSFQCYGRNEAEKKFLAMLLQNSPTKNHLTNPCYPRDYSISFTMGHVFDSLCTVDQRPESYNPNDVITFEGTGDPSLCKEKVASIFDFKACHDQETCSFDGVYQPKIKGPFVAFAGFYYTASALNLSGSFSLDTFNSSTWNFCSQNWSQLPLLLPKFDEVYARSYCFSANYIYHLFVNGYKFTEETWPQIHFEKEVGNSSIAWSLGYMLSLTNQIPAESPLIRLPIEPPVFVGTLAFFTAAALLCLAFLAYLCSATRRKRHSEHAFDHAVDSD

[6] = biological target: T1, Ectonucleotide pyrophosphatase/phosphodiesterase family member 1 (Homo sapiens); assay: Inhibition of human NPP1 using ATP as substrate at 100 uM after 20 mins by reversed-phase HPLC analysis

Chain of P2Y purinoceptor 1 (Homo sapiens) (P47900 whole entry): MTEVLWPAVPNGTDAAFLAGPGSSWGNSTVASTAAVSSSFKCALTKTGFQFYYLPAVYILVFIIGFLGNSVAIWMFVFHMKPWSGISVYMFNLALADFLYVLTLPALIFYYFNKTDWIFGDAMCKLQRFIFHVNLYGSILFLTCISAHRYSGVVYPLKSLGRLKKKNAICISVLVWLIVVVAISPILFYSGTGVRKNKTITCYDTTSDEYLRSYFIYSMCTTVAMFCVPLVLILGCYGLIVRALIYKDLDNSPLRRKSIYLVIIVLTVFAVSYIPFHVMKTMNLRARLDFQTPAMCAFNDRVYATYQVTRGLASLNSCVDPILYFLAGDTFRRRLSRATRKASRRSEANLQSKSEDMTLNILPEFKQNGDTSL

SMILES	Activity [1]	inhibition [2]	IC50 [3]	Ki [3]	inhibition [4]	inhibition [5]	inhibition [6]
Nc1ncnc2c1ncn2[C@@H]1O[C@H](CO[P@](O)(=S)OP(=O)(O)C(Cl)(Cl)P(=O)(O)O)[C@@H](O)[C@H]1O	inactive	Active	0.6 µM	0.685 µM	11.2%	21.8%	Active
Nc1ncnc2c1ncn2[C@@H]1O[C@H](CO[P@@](O)(=S)OP(=O)(O)C(Cl)(Cl)P(=O)(O)O)[C@@H](O)[C@H]1O	inactive	Active	31.2 µM	15.2 µM	9.9%	18.7%	Active
Nc1ncnc2c1ncn2[C@@H]1O[C@H](CO[P@@](O)(=S)OP(=O)(O)CP(=O)(O)O)[C@@H](O)[C@H]1O	inactive	Active	18.7 µM	1.3 µM	12.7%	24%	Active
Nc1ncnc2c1ncn2[C@@H]1O[C@H](CO[P@](O)(=S)OP(=O)(O)CP(=O)(O)O)[C@@H](O)[C@H]1O	inactive	Active	16.3 µM	4.5 µM	15.4%	26.8%	Active
Nc1ncnc2c1ncn2[C@@H]1O[C@H](COP(=O)(O)CP(=O)(O)OP(O)(O)=S)[C@@H](O)[C@H]1O	inactive	Active	–	–	16.3%	40.2%	Active
